Test results as given in ChEMBL document CHEMBL4321877, “Development of Novel N-hydroxypyridone Derivatives as Potential Anti-Ischemic Stroke Agents” (J Med Chem, 2020).
Values after ≈ are worked out from the molar mass of the structure shown. Active and inactive are the calls of the source. The calls are words filed in the database; no cut-off is given here.

What was measured:
SH-SY5Y [1] = assay: Neuroprotective activity against oxygen-glucose deprivation-induced toxicity in human SH-SY5Y cells assessed as cell viability at 1 uM preincubated for 2 hrs followed by OGD-challenge and measured after 24 hrs by MTT assay (reference value: 49.91%); assay type: functional; details: read-out: Activity
SH-SY5Y [2] = assay: Neuroprotective activity against oxygen-glucose deprivation-induced toxicity in human SH-SY5Y cells assessed as cell viability at 10 uM preincubated for 2 hrs followed by OGD-challenge and measured after 24 hrs by MTT assay (reference value: 49.91%); assay type: functional; details: read-out: Activity
[3] = Metal chelating activity of the compound assessed as formation of ferric-compound complex at 60 uM after 15 mins using ammonium iron citrate solution by UV-vis spectrophotometric method
[4] = Metal chelating activity of the compound assessed as formation of ferric-compound complex at 60 uM after 15 mins using FeSO4 solution by UV-vis spectrophotometric method
SH-SY5Y [5] = assay: Neuroprotective activity against oxygen-glucose deprivation-induced toxicity in human SH-SY5Y cells assessed as cell viability at 1 uM preincubated for 2 hrs followed by OGD-challenge and measured after 24 hrs by MTT assay (reference value: 54.92 +/- 2.12%); assay type: functional; details: read-out: Activity
SH-SY5Y [6] = assay: Neuroprotective activity against oxygen-glucose deprivation-induced toxicity in human SH-SY5Y cells assessed as cell viability at 10 uM preincubated for 2 hrs followed by OGD-challenge and measured after 24 hrs by MTT assay (reference value: 54.92 +/- 2.12%); assay type: functional; details: read-out: Activity
SH-SY5Y [7] = assay: Neuroprotective activity against oxygen-glucose deprivation-induced toxicity in human SH-SY5Y cells assessed as cell viability at 2 uM preincubated for 2 hrs followed by OGD-challenge and measured after 24 hrs by MTT assay (reference value: 54.92 +/- 2.12%); assay type: functional; details: read-out: Activity
[8] = Antioxidant activity assessed as trolox equivalent of AAPH radical scavenging activity measured every min for 180 mins by ORAC-FL assay; assay type: functional
[9] = Permeability of the compound incubated for 10 hrs by PAMPA; assay type: ADME; details: read-out: permeability
SH-SY5Y [10] = assay: Neuroprotective activity against oxygen-glucose deprivation-induced toxicity in human SH-SY5Y cells assessed as increase in cell viability preincubated for 2 hrs followed by OGD-challenge and measured after 24 hrs by MTT assay; assay type: functional, cell-based
HT-22 = assay: Neuroprotective activity against glutamate-induced cell death in mouse HT22 cells assessed as increase in cell viability up to 4 uM preincubated for 2 hrs followed by glutamate-challenge and measured after 24 hrs by MTT assay; assay type: functional, cell-based
Summary of the method: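 HT22 mouse hippocampal cells (DMEM, 10% FBS) seeded 5×10^4 cells/ml and grown 12 h. Compound added for 2 h, then 10 mM L-glutamic acid hydrochloride for 24 h. Viability by MTT at 490 nm as % of control; mean ± SD, n = 3.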

[11] = Metal chelating activity of the compound assessed as formation of ferrous-compound complex at 60 uM after 15 mins using ammonium iron(II) sulfate solution by UV-vis spectrophotometric method
[12] = Metal chelating activity of the compound assessed as formation of ferric-compound complex at 60 uM after 15 mins using FeCl3 solution by UV-vis spectrophotometric method
[13] = Metal chelating activity of the compound assessed as formation of ferric-compound complex by measuring change in color at 60 uM after 15 mins using ammonium iron citrate solution by UV-vis spectrophotometric method
[14] = Metal chelating activity of the compound assessed as formation of ferric-compound complex by measuring change in color at 60 uM after 15 mins using FeSO4 solution by UV-vis spectrophotometric method
Rattus norvegicus = assay: Neuroprotective activity in Sprague-Dawley rat model of middle cerebral artery occlusion-induced ischemia-reperfusion injury assessed as reduction in disease severity score at 3 mg/kg, iv measured 24 hrs post-reperfusion; assay type: functional, organism-based
Summary of the method: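 Male Sprague-Dawley rats anesthetized with chloral hydrate (400 mg/kg i.p.); left MCA occluded by intraluminal nylon suture for 2 h, then withdrawn. Compound in 0.9% saline given by tail vein immediately after reperfusion; body temperature held at 37.0 ± 0.5 °C. mNSS scored 24 h later; n = 15–18, mean ± SEM.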

[15] = Metal chelating activity of the compound assessed as formation of ferric-compound complex at 60 uM after 15 mins using ammonium iron citrate solution by UV-vis spectrophotometric method
SH-SY5Y [16] = assay: Cytotoxicity against human SH-SY5Y cells assessed as reduction in cell viability at 10 uM measured after 24 hrs by MTT assay; assay type: cell-based
Summary of the method: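 SH-SY5Y cells (1:1 MEM/F12, 10% FBS) seeded 3 × 10^4 cells/well, grown 24 h, then exposed without insult for 24 h to 1.56–100 µM or to 1 and 10 µM (DMSO stock diluted in medium). MTT read at 490 nm; viability as % of untreated control.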

SH-SY5Y [17] = assay: Neuroprotective activity against oxygen-glucose deprivation-induced toxicity in human SH-SY5Y cells assessed as cell viability at 1 uM preincubated for 2 hrs followed by OGD-challenge and measured after 24 hrs by MTT assay (reference value: 54.23 +/- 4.48%); assay type: functional; details: read-out: Activity
SH-SY5Y [18] = assay: Neuroprotective activity against oxygen-glucose deprivation-induced toxicity in human SH-SY5Y cells assessed as cell viability at 4 uM added immediately before OGD-challenge and measured after 24 hrs by MTT assay (reference value: 54.23 +/- 4.48%)
[19] = Solubility of the compound in […] incubated for 24 hrs by HPLC analysis; assay type: physicochemical
SH-SY5Y [20] = assay: Neuroprotective activity against oxygen-glucose deprivation-induced toxicity in human SH-SY5Y cells assessed as cell viability at 4 uM preincubated for 2 hrs followed by OGD-challenge and measured after 24 hrs by MTT assay (reference value: 54.92 +/- 2.12%); assay type: functional; details: read-out: Activity

SMILES	viability at 1 µM (SH-SY5Y [5]) [%]	viability at 10 µM (SH-SY5Y [6]) [%]	other results
CCOn1c(C2CCCCC2)cc(C)cc1=O	–	–	viability at 1 µM (SH-SY5Y [1]): 46.3%; viability at 10 µM (SH-SY5Y [2]): 43.9%; Activity [3]: inactive; Activity [4]: inactive
CCCCCCCCCc1cc(C)cc(=O)n1O	53	42.5	–
Cc1cc(C2CCCCC2)n(O)c(=O)c1I	76.3	55.1	viability at 2 µM (SH-SY5Y [7]): > 80%; Activity (umolequiv/umol) [8]: 0.2; Papp at 10 h [9]: 7.65 ×10⁻⁶ cm/s
CNCc1c(C)cc(C2CCCCC2)n(O)c1=O	60.9	67.5	–
CCCCCCCc1cc(C)cc(=O)n1O	71.7	58.5	Activity (SH-SY5Y [10]): inactive
Cc1cc(C2CCCCC2)n(O)c(=O)c1Cl	63.4	57.1	–
Cc1cc(C2CCCCC2)n(O)c(=O)c1	–	–	Activity (umolequiv/umol) [8]: 0.52; Activity (HT-22): Active; Activity [3]: Active; Activity [4]: Active; Activity [11]: Active; Activity [12]: Active; Activity [13]: Active; Activity [14]: Active; Activity (Rattus norvegicus): Active; Activity [15]: Active
O=c1c2ccccc2cc(C2CCCCC2)n1O	78.5	61.6	Activity [8]: inactive; Papp at 10 h [9]: 4.43 ×10⁻⁶ cm/s
Cc1cc(C2CCCCC2)n(O)c(=O)c1CNC(C)C	61	65.2	–
Cc1cc(C)n(O)c(=O)c1 [METIPIROX]	55.8	18.3	–
Cc1cc(C2CCC2)n(O)c(=O)c1	46	71.2	–
CCc1cc(C2CCCCC2)n(O)c(=O)c1	69.8	67.3	Activity [8]: inactive; Papp at 10 h [9]: 4.53 ×10⁻⁶ cm/s
C#CCNCc1c(C)cc(C2CCCCC2)n(O)c1=O	63.6	61.6	–
Cc1cc(C2CCCCC2)n(OCC(=O)O)c(=O)c1	56	55.9	–
Cc1cc(C2CCCCC2)n(O)c(=O)c1C=O	54.8	56.5	–
Cc1cc(C2CCCCCC2)n(O)c(=O)c1	71	38.4	Activity (SH-SY5Y [16]): Toxic; viability at 2 µM (SH-SY5Y [7]): > 80%; Activity [8]: inactive; Papp at 10 h [9]: 4.42 ×10⁻⁶ cm/s

SMILES	viability at 1 µM (SH-SY5Y [5]) [%]	viability at 10 µM (SH-SY5Y [6]) [%]	other results
CCCCCCCNCc1c(C)cc(C2CCCCC2)n(O)c1=O	–	–	viability at 1 µM (SH-SY5Y [17]): 60%; viability at 4 µM (SH-SY5Y [18]): 87.2%
Cc1cc(C2CC2)n(O)c(=O)c1	58.8	62.8	–
Cc1cc(CC(C)C)n(O)c(=O)c1	47.7	73.3	–
CCCCCc1cc(C)cc(=O)n1O	63.5	62	–
Cc1cc(C2CCCCC2)n(O)c(=O)c1Br	62.9	59.9	–
CCCNCc1c(C)cc(C2CCCCC2)n(O)c1=O	61	68	–
O=c1cccc(C2CCCCC2)n1O	51.8	76.6	–
Cc1cc(Cc2ccccc2)n(O)c(=O)c1	46.5	76.8	–
Cc1cc(C2CCCCC2)n(O)c(=O)c1 [CICLOPIROX]	70.1	69.8	Activity (SH-SY5Y [16]): Toxic; Papp at 10 h [9]: 8.17 ×10⁻⁶ cm/s; solubility at 24 h [19]: 1430 µg/mL (≈ 6.9 mM)
COC(=O)COn1c(C2CCCCC2)cc(C)cc1=O	49.9	56.4	–
Cc1cc(C2CCCC2)n(O)c(=O)c1	52.4	70.7	–
Cc1cc(=O)n(O)c(C2CCCCC2)c1Br	81	63.2	Activity [8]: inactive; Papp at 10 h [9]: 3.97 ×10⁻⁶ cm/s
CCCc1cc(C)cc(=O)n1O	47	64	–
Cc1cc(C2CCCCC2)n(O)c(=O)c1CNc1ccccc1	56.8	75.5	–
Cc1cc([C@H]2C[C@H]3CC[C@@H]2C3)n(O)c(=O)c1	70.6	64.5	Activity (SH-SY5Y [16]): Toxic; viability at 2 µM (SH-SY5Y [7]): > 80%; viability at 4 µM (SH-SY5Y [20]): > 80%; Activity (umolequiv/umol) [8]: 1.13; Papp at 10 h [9]: 7.5 ×10⁻⁶ cm/s; solubility at 24 h [19]: 1220 µg/mL (≈ 5.56 mM); Activity [3]: Active; Activity [4]: Active; Activity [11]: Active; Activity [12]: Active; Activity [13]: Active; Activity [14]: Active; Activity [15]: Active
Cc1cc(C2CCCCC2)n(O)c(=O)c1CNC1CCCC1	67	61.9	Activity (SH-SY5Y [16]): Toxic; Activity [8]: inactive; Papp at 10 h [9]: 3.89 ×10⁻⁶ cm/s
